These results are taken from ChEMBL document CHEMBL5214998, “Development of Macrocyclic PRMT5-Adaptor Protein Interaction Inhibitors” (J Med Chem, 2022).

Data set [1] concerns the target T1, PRMT5/MEP50 complex (Homo sapiens, UniProt O14744). Briefly: Binding affinity to PRMT5/MEP50 (unknown origin) assessed as inhibition constant by FITC- Competitive binding assay. The format is protein-complex assay. In outline: (§1)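 Competitive FP: 1 nM FITC-labeled tracer peptide with PRMT5-MEP50 (194 nM with tracer 50; 600 nM with tracer 21); unlabeled peptide titrated as two-fold dilutions in 50 mM HEPES, 250 mM NaCl, 1 mM TCEP, 0.01% Tween 20, pH 8.0; room temperature up to 1 h 45 min; read 485/535 nm; triplicate.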

Data set [2] concerns the target T1, PRMT5/MEP50 complex. As to the kind of experiment: Inhibition of PRMT5/MEP50 (unknown origin) incubated for 1 to 2 hrs in presence of tracer 21 by competitive fluorescence polarization assay. It counts as protein-complex assay. In outline:
as §1
(Fluorescence polarisation rises when a labelled molecule tumbles more slowly, as on binding a larger partner.)

Data set [3] in a line: Stability in human U2OS cells assessed as half life incubated upto 24 hrs by HPLC analysis. The format is ADME, cell-based. The conditions noted are these: U2OS cell lysate.
In data set [4] the target is T1, PRMT5/MEP50 complex. Briefly: Inhibition of PRMT5/MEP50 (unknown origin) incubated for 1 to 2 hrs in presence of tracer 50 by competitive fluorescence polarization assay. The format is protein-complex assay. The method in brief: as §1
Data set [5] has as its target PRMT5/MEP50 complex (Homo sapiens, UniProt O14744+Q9BQA1). As to the kind of experiment: Binding affinity to PRMT5/MEP50 (unknown origin) assessed as dissociation constant by FITC- Competitive binding assay. It counts as protein-complex assay.
The nature of data set [6]: Inhibition of full length human ICLN/PRMT5 (unknown origin) protein-protein interaction by fluorescence polarization assay.
For data set [7], the system named is Flp-In-T-REx-293. As to the kind of experiment: Inhibition of PRMT5/RioK1 protein-protein interaction in human Flp-In-T-REx-293 cells over-expressed with GFP-PRMT5 at 50 uM incubated for 2 hrs by immunoprecipitation assay. The format is cell-based. The method in brief:
(§2)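 S100 extracts from induced Flp-In T-REx 293 cells expressing GFP-tagged proteins were treated with peptide at 50 µM (or DMSO) for 1 h at room temperature. GFP-Trap beads were then added for 2 h at 4 °C and washed. Co-purified PRMT5, MEP50, RioK1 and pICln were detected by immunoblot with fluorescent secondary antibodies.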

The subject of data set [8] is Flp-In-T-REx-293. Briefly: Inhibition of PRMT5/RioK1 protein-protein interaction in human Flp-In-T-REx-293 cells over-expressed with GFP-RioK1 at 50 uM incubated for 2 hrs by immunoprecipitation assay. The format is cell-based. In outline: as §2

Activity calls are given as the source filed them. Numbered stars: 1 amine (or outer) side, 2 acyl side, 3 side chain; on linkers, the order of the positions; unused ones are H or OH. Bridge positions count the residues as written; N and C are the ends. Square brackets hold non-standard residues; d marks the D form. Peptide text beside a SMILES is read from it. * marks the point of attachment. FITC = O=C1OC2(c3ccc(O)cc3Oc3cc(O)ccc32)c2ccc(NC(=S)*)cc21; Hag = O=C([C@H](CCC=[*:3])N[*:1])[*:2]; dAllylGly = C=CC[C@@H](N)C(=O)O

PRMT5/MEP50 complex (Homo sapiens, UniProt O14744+Q9BQA1), sequence (O14744 whole entry): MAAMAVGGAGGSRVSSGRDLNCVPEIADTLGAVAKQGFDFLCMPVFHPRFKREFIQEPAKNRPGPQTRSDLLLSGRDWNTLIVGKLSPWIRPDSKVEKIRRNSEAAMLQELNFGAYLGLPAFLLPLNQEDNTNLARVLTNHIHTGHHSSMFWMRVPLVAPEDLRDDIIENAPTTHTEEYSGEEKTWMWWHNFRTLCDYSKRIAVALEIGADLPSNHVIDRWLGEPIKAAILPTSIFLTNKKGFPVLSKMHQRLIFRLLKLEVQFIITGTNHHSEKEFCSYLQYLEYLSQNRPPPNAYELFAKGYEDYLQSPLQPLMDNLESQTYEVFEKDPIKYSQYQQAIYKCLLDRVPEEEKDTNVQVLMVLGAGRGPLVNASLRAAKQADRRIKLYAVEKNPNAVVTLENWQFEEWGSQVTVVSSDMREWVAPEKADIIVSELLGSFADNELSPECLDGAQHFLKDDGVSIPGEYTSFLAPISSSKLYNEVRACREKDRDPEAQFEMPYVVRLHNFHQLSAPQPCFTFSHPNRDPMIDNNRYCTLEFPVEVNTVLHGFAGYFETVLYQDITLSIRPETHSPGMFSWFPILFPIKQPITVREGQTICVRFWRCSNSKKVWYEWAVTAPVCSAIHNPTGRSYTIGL
PRMT5/MEP50 complex (Homo sapiens, UniProt O14744+Q9BQA1), sequence (Q9BQA1 whole entry): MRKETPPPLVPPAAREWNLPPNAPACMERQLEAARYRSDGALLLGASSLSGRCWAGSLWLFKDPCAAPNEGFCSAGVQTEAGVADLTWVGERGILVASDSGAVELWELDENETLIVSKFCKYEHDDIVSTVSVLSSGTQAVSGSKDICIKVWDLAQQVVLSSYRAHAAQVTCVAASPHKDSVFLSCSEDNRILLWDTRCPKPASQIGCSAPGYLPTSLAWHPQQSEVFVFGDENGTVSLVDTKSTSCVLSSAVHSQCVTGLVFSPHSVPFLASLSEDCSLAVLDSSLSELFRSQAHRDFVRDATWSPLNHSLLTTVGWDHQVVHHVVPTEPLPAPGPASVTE
T1 sequence (O14744 whole entry): as the sequence (O14744 whole entry) above
T1 sequence (Q9BQA1 whole entry, further chain): as the sequence (Q9BQA1 whole entry) above

As to Ac-VPGQFDDAD-NH2, on PRMT5/MEP50 complex [1], the Ki was 862 nM. For the same compound, the IC50 on PRMT5/MEP50 complex [2] was 2490 nM; on PRMT5/MEP50 complex [4], 5300 nM. For the same compound, the half-life in data set [3] was 4.4 h.
Regarding `CC(=O)N[C@H](C(=O)N1CCC[C@H]1C(=O)N[C@H]1CC/C=C/C[C@H](C(=O)N[C@@H](CC(=O)O)C(=O)N[C@@H](C)C(=O)N[C@@H](CC(=O)O)C(=O)N[C@@H](CCCCNC(=S)Nc2ccc3c(c2)C(=O)OC32c3ccc(O)cc3Oc3cc(O)ccc32)C(N)=O)NC(=O)[C@H](Cc2ccccc2)NC(=O)[C@H](CCC(N)=O)NC1=O)C(C)C` (Ac-VP[Hag]QF[dAllylGly]DADK(FITC)-NH2; staple (E) 3-6), at PRMT5/MEP50 complex [5], the Kd is more than 2000 nM.
Same read-out and setting: in the case of `CC(C)[C@H](NC(=O)[C@H](CCCNC(=N)N)NC(=O)[C@H](CO)NC(=O)COCCOCCNC(=S)Nc1ccc2c(c1)C(=O)OC21c2ccc(O)cc2Oc2cc(O)ccc21)C(=O)N[C@H](C(=O)N1CCC[C@H]1C(=O)N[C@H]1CCNC(=O)CC[C@H](C(=O)N[C@@H](CC(=O)O)C(=O)N[C@@H](C)C(=O)N[C@@H](CC(=O)O)C(N)=O)NC(=O)[C@H](Cc2ccccc2)NC(=O)[C@H](CCC(N)=O)NC1=O)C(C)C` it was more than 2000 nM.
`CC(=O)N[C@H](C(=O)N1CCC[C@H]1C(=O)N[C@H]1CCCCC[C@@H](C(=O)N[C@@H](CC(=O)O)C(=O)N[C@@H](C)C(=O)N[C@@H](CC(C(=O)O)C(=O)O)C(N)=O)NC(=O)[C@H](Cc2ccc([N+](=O)[O-])cc2)NC(=O)[C@H](CCC(N)=O)NC1=O)C(C)C` yielded an IC50 in data set [6] of 654 nM. For the same compound, the inhibition entry with Flp-In-T-REx-293 [7] and in the data set with Flp-In-T-REx-293 [8] was “Active” each time.
With Ac-SRVVPGQFDDAD-NH2, the Ki on PRMT5/MEP50 complex [1] was determined as 1800 nM.
`CC(C)[C@H](NC(=O)[C@H](CCCNC(=N)N)NC(=O)[C@H](CO)NC(=O)COCCOCCNC(=S)Nc1ccc2c(c1)C(=O)OC21c2ccc(O)cc2Oc2cc(O)ccc21)C(=O)N[C@H](C(=O)N1CCC[C@H]1C(=O)N[C@H]1CNC(=O)CC[C@H](C(=O)N[C@@H](CC(=O)O)C(=O)N[C@@H](C)C(=O)N[C@@H](CC(=O)O)C(N)=O)NC(=O)[C@H](Cc2ccccc2)NC(=O)[C@H](CCC(N)=O)NC1=O)C(C)C`: the Kd at PRMT5/MEP50 complex [5] was more than 2000 nM.
On the same count and under the same terms, in the case of `CC(=O)N[C@H](C(=O)N1CCC[C@H]1C(=O)N[C@H]1C/C=C\CC[C@H](C(=O)N[C@@H](CC(=O)O)C(=O)N[C@@H](C)C(=O)N[C@@H](CC(=O)O)C(=O)N[C@@H](CCCCNC(=S)Nc2ccc3c(c2)C(=O)OC32c3ccc(O)cc3Oc3cc(O)ccc32)C(N)=O)NC(=O)[C@H](Cc2ccccc2)NC(=O)[C@H](CCC(N)=O)NC1=O)C(C)C` it was more than 2000 nM; in that of `CC(C)[C@H](NC(=O)[C@H](CCCNC(=N)N)NC(=O)[C@H](CO)NC(=O)COCCOCCNC(=S)Nc1ccc2c(c1)C(=O)OC21c2ccc(O)cc2Oc2cc(O)ccc21)C(=O)N[C@H](C(=O)N1CCC[C@H]1C(=O)N[C@H]1CCNC(=O)C[C@H](C(=O)N[C@@H](CC(=O)O)C(=O)N[C@@H](C)C(=O)N[C@@H](CC(=O)O)C(N)=O)NC(=O)[C@H](Cc2ccccc2)NC(=O)[C@H](CCC(N)=O)NC1=O)C(C)C`, more than 2000 nM.

What is called Ki is a measure of affinity in units of concentration, obtained from inhibition or displacement. Usually IC50 stands for the concentration at which inhibition is half-maximal. A word on the half-life: it is the time needed for the level to fall by half in the phase considered. The term Kd denotes a measure of binding affinity in units of concentration.
